Results as given in ChEMBL document CHEMBL3616466, “Pyrazolo[3,4-h]quinolines promising photosensitizing agents in the treatment of cancer” (Eur J Med Chem, 2015).

Legend:
Assay type in all cases: functional
[1] = system: MCF7; assay: Cytotoxicity against human MCF7 cells assessed as growth inhibition after 72 hrs by MTT assay; settings: MCF7, 72 h
Method in brief: (§1)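 Cells (5 × 10³ per well) pre-incubated 24 h at 37 °C, 5% CO₂, then exposed in the dark to serial concentrations diluted from DMSO stock into complete medium for 72 h at 37 °C. Viability read by MTT; GI50 derived. LoVo in Ham's F-12, MCF-7 and A-549 in DMEM, all with 10% FBS and penicillin/streptomycin.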

[2] = system: Jurkat; assay: Cytotoxicity against human Jurkat cells assessed as growth inhibition after 72 hrs by MTT assay
[3] = system: MCF7; assay: Photocytotoxicity against human MCF7 cells assessed as growth inhibition at 3.75 J/cm'2 irradiation for 30 mins followed by drug treated for 72 hrs by MTT assay; settings: MCF7, light or radiation study
Method in brief: (§2)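 Cells seeded at 5 × 10³ per well and pre-incubated 24 h. Drug dilutions in HBSS (pH 7.2, from DMSO stock) added for 30 min at 37 °C, then UV-A irradiation at the stated dose. Drug solution then replaced with culture medium and plates incubated 72 h. Viability by MTT; GI50 from concentration series.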

[4] = system: A549; assay: Photocytotoxicity against human A549 cells assessed as growth inhibition at 2.5 J/cm'2 irradiation for 30 mins followed by drug treated for 72 hrs by MTT assay; settings: A549, light or radiation study; method in brief: as §2
[5] = system: LoVo; assay: Photocytotoxicity against human LoVo cells assessed as growth inhibition at 3.75 J/cm'2 irradiation for 30 mins followed by drug treated for 72 hrs by MTT assay; settings: light or radiation study; method in brief: as §2
[6] = system: Jurkat; assay: Photocytotoxicity against human Jurkat cells assessed as growth inhibition at 2.5 J/cm'2 irradiation for 30 mins followed by drug treated for 72 hrs by MTT assay; settings: light or radiation study; method in brief: as §2
[7] = system: Jurkat; assay: Photocytotoxicity against human Jurkat cells assessed as growth inhibition at 1.25 J/cm'2 irradiation for 30 mins followed by drug treated for 72 hrs by MTT assay; settings: light or radiation study; method in brief: as §2
[8] = system: A549; assay: Photocytotoxicity against human A549 cells assessed as growth inhibition at 3.75 J/cm'2 irradiation for 30 mins followed by drug treated for 72 hrs by MTT assay; settings: A549, light or radiation study; method in brief: as §2
[9] = system: MCF7; assay: Photocytotoxicity against human MCF7 cells assessed as growth inhibition at 2.5 J/cm'2 irradiation for 30 mins followed by drug treated for 72 hrs by MTT assay; settings: MCF7, light or radiation study; method in brief: as §2
[10] = system: LoVo; assay: Photocytotoxicity against human LoVo cells assessed as growth inhibition at 2.5 J/cm'2 irradiation for 30 mins followed by drug treated for 72 hrs by MTT assay; settings: light or radiation study; method in brief: as §2
[11] = system: HL-60; assay: Cytotoxicity against human HL60 cells assessed as growth inhibition after 72 hrs by MTT assay; settings: HL-60, 72 h
[12] = system: HL-60; assay: Photocytotoxicity against human HL60 cells assessed as growth inhibition at 2.5 J/cm'2 irradiation for 30 mins followed by drug treated for 72 hrs by MTT assay; settings: HL-60, light or radiation study; method in brief: as §2
[13] = system: A549; assay: Cytotoxicity against human A549 cells assessed as growth inhibition after 72 hrs by MTT assay; settings: A549, 72 h; method in brief: as §1
[14] = system: LoVo; assay: Cytotoxicity against human LoVo cells assessed as growth inhibition after 72 hrs by MTT assay; method in brief: as §1
[15] = system: HL-60; assay: Photocytotoxicity against human HL60 cells assessed as growth inhibition at 1.25 J/cm'2 irradiation for 30 mins followed by drug treated for 72 hrs by MTT assay; settings: HL-60, light or radiation study; method in brief: as §2

SMILES | GI50 [1] [µM] | GI50 [2] [µM] | GI50 [3] [µM] | GI50 [4] [µM] | GI50 [5] [µM] | GI50 [6] [µM] | GI50 [7] [µM] | GI50 [8] [µM] | GI50 [9] [µM] | GI50 [10] [µM] | GI50 [11] [µM] | GI50 [12] [µM] | GI50 [13] [µM] | GI50 [14] [µM] | GI50 [15] [µM]
COc1ccc(-n2ncc3c4[nH]c(=O)c(S(=O)(=O)c5ccccc5)cc4ccc32)cc1 | 8.36 | > 20 | > 20 | 5.39 | > 20 | > 20 | > 20 | 4.26 | > 20 | > 20 | > 20 | > 20 | 6.56 | > 20 | > 20
CCOC(=O)c1cc2c(nc1OC)-c1cnn(-c3ccc(OC)cc3)c1CC2 |  |  | > 20 | 6.99 | 4.3 | 6.43 | 9.93 | 4.67 | > 20 | 5.81 |  | 4.69 |  |  | 7.71
COc1nc2c(cc1S(=O)(=O)c1ccccc1)CCc1c-2cnn1C |  |  | > 20 | > 20 | > 20 | 12.7 | > 20 | > 20 | > 20 | > 20 |  | 9.79 |  |  | > 20
O=c1[nH]c2c(cc1S(=O)(=O)c1ccccc1)CCc1c-2cnn1-c1cccc(Cl)c1 | > 20 | 4.55 | > 20 | 14.1 | > 20 | > 20 | > 20 | 9.53 | > 20 | > 20 | > 20 | > 20 | 6.41 | > 20 | > 20
Cn1c2c(cc(S(=O)(=O)c3ccccc3)c1=O)CCc1c-2cnn1Cc1ccccc1 |  |  | > 20 | > 20 | 13 | 5.67 | > 20 | > 20 | > 20 | > 20 |  | 6.79 |  |  | > 20
COc1ccc(-n2ncc3c2CCc2cc(S(=O)(=O)c4ccccc4)c(=O)n(C)c2-3)cc1 |  |  | > 20 | > 20 | > 20 | 6.68 | > 20 | > 20 | > 20 | > 20 |  | 7.65 |  |  | > 20
O=c1[nH]c2c(cc1S(=O)(=O)c1ccccc1)CCc1c-2cnn1-c1ccccc1Cl |  |  | 10.4 | 13.3 | 10.1 | 3.95 | 11.3 | 8.97 | 13 | > 20 |  | 2.76 |  |  | 
COc1ccc(-n2ncc3c2CCc2cc(S(=O)(=O)c4ccccc4)c(OCc4ccccc4)nc2-3)cc1 |  |  | > 20 | > 20 | 2.76 | > 20 | > 20 | 5.74 | > 20 | > 20 |  | 9.09 |  |  | > 20
O=c1[nH]c2c(cc1S(=O)(=O)c1ccccc1)CCc1c-2cnn1Cc1ccccc1 |  |  | > 20 | > 20 | 14.5 | 6.88 | > 20 | > 20 | > 20 | > 20 |  | 5.06 |  |  | > 20
O=c1[nH]c2c(ccc3c2cnn3-c2ccc(Cl)cc2)cc1S(=O)(=O)c1ccccc1 | 9.26 | > 20 |  |  |  |  |  |  |  |  | > 20 |  | 1.46 | > 20 | 
CCOC(=O)c1cc2c(nc1OC)-c1cnn(-c3ccc(Cl)cc3)c1CC2 |  |  | > 20 | 3.68 | 1.13 | 1.81 | 4.47 | 2.3 | > 20 | 2.79 |  | 1.71 |  |  | 5.38
COc1ccc(-n2ncc3c2CCc2cc(S(=O)(=O)c4ccccc4)c(=O)[nH]c2-3)cc1 | 8.54 | > 20 |  |  |  |  |  |  |  |  | > 20 |  | 4.04 | > 20 | 
